Ends that are not written are not given here. * marks the point of attachment. DTPA = O=C(O)CN(CCN(CC(=O)O)CC(=O)O)CCN(CC(=O)O)CC(=O)*; PEG = 40 kDa poly(ethylene glycol)
How the values were obtained:
[1] = target: T1, TIP1 protein (Homo sapiens, UniProt O14907); assay: Surface plasmon resonance; assay type: binding; settings: SPR BIAcore 2000, TIP1 on CM5 chip, Supplementary figure 1
T1 sequence (O14907 1-124): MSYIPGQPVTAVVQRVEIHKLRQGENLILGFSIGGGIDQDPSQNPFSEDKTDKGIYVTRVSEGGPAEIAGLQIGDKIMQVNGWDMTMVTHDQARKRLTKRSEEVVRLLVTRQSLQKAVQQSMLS

[2] = test system: HT3 tumors; assay: NanoSPECT/CT imaging, heterotopic cervical tumors; assay type: in vivo, nude mice
[3] = test system: OE33 tumors; assay type: in vivo, nude mice
[4] = test system: A549 tumors; assay: NanoSPECT/CT imaging, heterotopic lung tumors; assay type: in vivo; settings: nude mice, 48 h post injection, tumor irradiated 3 x 3 Gy
[5] = test system: HT3 tumors; assay type: in vivo, nude mice
[6] = test system: D54 tumors; assay: NanoSPECT/CT imaging, heterotopic glioblastoma tumors; assay type: in vivo; settings: nude mice, 48 h post injection, tumor irradiated 3 x 3 Gy
[7] = test system: BxPC3 tumors; assay: NanoSPECT/CT imaging, heterotopic pancreatic tumors; assay type: in vivo; settings: nude mice, 48 h post injection, tumor irradiated 3 x 3 Gy
[8] = test system: OE33 tumors; assay: NanoSPECT/CT imaging, heterotopic esophageal tumors; assay type: in vivo, nude mice
[9] = test system: OE33 tumors; assay: Autoradiography of tumor and muscle sections; assay type: in vivo, nude mice; settings: phosphor imager plate 16 h, after SPECT imaging
Summary of the method: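 After SPECT, tumors were sectioned at 200 micron, with leg muscle sections as control tissue. Sections were exposed to a phosphor imager plate for 16 h at −20 °C, and the plate was scanned to map microdistribution of the ¹¹¹In-labelled PEG-peptide.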

[10] = nude mice, i.v. ~500 μCi, 48 h and 72 h post injection, n=3 per group
[11] = right hind limb tumor 3 x 3 Gy vs left sham tumor
[12] = 96 h post injection, gamma counter, n=3 per group

Row | Substance | binding to immobilized TIP1 (sensogram comparison) [1] | tumor binding by SPECT, HT3 tumors [2, 10] | effect of irradiating the tumor on tumor binding, HT3 [2, 11] | tumor uptake in biodistribution vs control peptide, OE33 [3, 12] | presence in blood and liver, OE33 tumor-bearing mice ([3]; mouse, in vivo) | tumor binding by SPECT/CT, irradiated A549 tumors, compared to PEG-control [4] | tumor uptake in biodistribution vs control peptide, HT3 [5, 12] | presence in blood and liver, HT3 tumor-bearing mice ([5]; mouse, in vivo) | tumor binding by SPECT/CT, irradiated D54 tumors, compared to PEG-control [6] | tumor binding by SPECT/CT, irradiated BxPC3 tumors, compared to PEG-control [7] | tumor binding by SPECT, OE33 tumors [8, 10] | effect of irradiating the tumor on tumor binding, OE33 [8, 11] | microscopic distribution in OE33 tumor sections [9] | uptake in leg muscle sections (control tissue) [9]
1 | HGVIGRV [scrambled peptide, reference compound] | did not show binding | – | – | – | – | – | – | – | – | – | – | – | – | –
2 | ^111In-labeled PEG-DTPA-HVGGSSV: DTPA-PEG-HVGGSSV labeled with ^111Indium ({DTPA-PEG}-HVGGSSV; also: 111In chelated by DTPA) | – | bound | did not affect tumor binding | significantly higher (p<0.001) | observed in the blood and liver | enhanced binding | significantly higher (p<0.001) | observed in the blood and liver | enhanced binding | enhanced binding | bound | did not affect tumor binding | even distribution | no peptide uptake
3 | mPEG40K-carbonyl-Lys(CHX-A”-DTPA)-AEEAc-Lys(CHX-A”-DTPA)-AEEAc-Trp-Lys(CHX-A”-DTPA)-AEEAc-Gly-Ile-Arg-Leu-Arg-Gly-OH [PEG-HVGGSSV, mPEG40K-carbonyl-Lys(CHX-A”-DTPA)-AEEAc-Lys(CHX-A”-DTPA)-AEEAc-Trp-Lys(CHX-A”-DTPA)-AEEAc-Gly-Ile-Arg-Leu-Arg-Gly-OH trifluoroacetate Salt] | did not alter the binding affinity | – | – | – | – | – | – | – | – | – | – | – | – | –
